Screens deposited in PubChem by several laboratories.
CHOP inhibitor: blocks CHOP induction under ER stress; CHO-K1 CHOP-promoter luciferase, tunicamycin-induced, 15-18 h; inhibition, % at 10 µM; 3.8% of 220,000 active; AID 2732;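 active = compounds that reduced the stress-induced luciferase reporter signal by more than about 70% of percent inhibition, limit read from the data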;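 also: 0% = tunicamycin plus vehicle and 100% = wells without tunicamycin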
CHOP UPR activ: apoptotic UPR (CHOP) activation. 0.34% of 330,000 active. CHO-CHOP luciferase reporter, luminescence; percent of tunicamycin response over DMSO baseline. activation, % at 10 µM;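 active = at 10 µM dose, activation of 40% or more, normalized to positive control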;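 also: 100% = tunicamycin at 10 µg/mL and 0% = DMSO alone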
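assay system = CHO CHOP reporter cells | amount = 500 CHO-CHOP cells per well | buffer or medium = F12 with 10% FBS | incubation = 16-18 h cell attachment, then 6 h compound exposure, 37 °C | detection = luminescence read with Steady-Glo | read-out = percent activation relative to tunicamycin control | controls = tunicamycin high control, DMSO low control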
NOD2 RIPK2 PPI: NOD2-RIPK2 protein interaction inhibition. CHO BLA complementation NOD2-RIPK2, CCF4 ratio. 0.38% of 360,000 active. inhibition, % at 4.98 µM. O43353; in the data active = inhibition above about 21%;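 also: 0% = vehicle only and 100% = reference blocker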
Target sequence (O43353 whole entry, looked up): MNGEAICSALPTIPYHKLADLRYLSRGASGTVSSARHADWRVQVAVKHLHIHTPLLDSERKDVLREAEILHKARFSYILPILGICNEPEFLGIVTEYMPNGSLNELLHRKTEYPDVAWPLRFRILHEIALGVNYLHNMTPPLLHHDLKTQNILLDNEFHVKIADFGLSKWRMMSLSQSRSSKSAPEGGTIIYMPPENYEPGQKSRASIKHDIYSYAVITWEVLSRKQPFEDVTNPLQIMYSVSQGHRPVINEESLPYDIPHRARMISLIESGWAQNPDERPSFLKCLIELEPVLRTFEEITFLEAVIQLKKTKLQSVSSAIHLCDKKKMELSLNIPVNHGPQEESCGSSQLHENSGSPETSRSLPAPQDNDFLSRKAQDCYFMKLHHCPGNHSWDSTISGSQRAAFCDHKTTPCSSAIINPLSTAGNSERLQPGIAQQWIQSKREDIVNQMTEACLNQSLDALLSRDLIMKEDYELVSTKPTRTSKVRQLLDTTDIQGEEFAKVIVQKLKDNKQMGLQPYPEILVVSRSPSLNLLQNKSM
TLR4-MyD88 BLA: inhibitors of human TLR4-MyD88 binding; inhibition, % at 8.4 µM; AID 861; HeLa CL3-4 TLR4/MyD88 BLA complementation, FRET ratio; 0.18% of 200,000 active; in the data active = inhibition above about 25%;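 also: 0% = vehicle and 100% = reference inhibitor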
XBP1 UPR activ: adaptive UPR (XBP1) activation; CHO-XBP1 luciferase reporter, IRE1-XBP1 UPR activation, luminescence; percent of tunicamycin response, DMSO as zero; activation, % at 20 µM; 0.33% of 330,000 active;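 active = versus positive control, 20 µM dose yields 30% or more activation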;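 also: 100% = tunicamycin at 10 µg/mL and 0% = DMSO only wells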
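incubation = overnight seeding at 37 °C, 6 h compound treatment at 37 °C | assay system = CHO-XBP1 cells stably carrying IRE1-XBP1-driven luciferase reporter | input = 1000 cells per well | detection = luciferase luminescence | dosing = single point, 20 µM final compound, 1% DMSO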
TLR9-MyD88 inh: TLR9-MyD88 interaction inhibition | Q9NR96+Q99836 | AID 504734 | 0.21% of 340,000 active | CHO BLA complementation TLR9-MyD88, CCF4 FRET ratio | inhibition, % at 4.98 µM;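 active = inhibition above the mean over all tested compounds plus 3 SD, cut at about 21% in these data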;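 also: 0% = DMSO only wells and 100% = clavulanate BLA inhibitor control wells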
An asterisk follows results filed as active. Many of the other results were omitted from the sample, so hits are more common in it than they were.

Results for CC1(C)NC(=O)N(CC(=O)OCC(=O)Nc2cc(S(=O)(=O)N3CCCCC3)ccc2Cl)C1=O ?
CHOP inhibitor: 79*; CHOP UPR activ: 1; NOD2 RIPK2 PPI: -9; TLR4-MyD88 BLA: 6; XBP1 UPR activ: -1; TLR9-MyD88 inh: 0

How did O=C1c2ccccc2C(c2nnnn2-c2ccc3c(c2)OCCO3)N1Cc1cccnc1 (stereo not given) do in these assays?
NOD2 RIPK2 PPI: -8

How did Cc1ccc(NC(=S)Nc2ccccn2)cc1C do in these assays?
CHOP inhibitor: -35; CHOP UPR activ: 7; NOD2 RIPK2 PPI: 2; XBP1 UPR activ: -1

How did Nn1c(SCC(=O)NC2CCCCCC2)nnc1-c1ccco1 do in these assays?
NOD2 RIPK2 PPI: -4; TLR9-MyD88 inh: -1

What do the screens show for `CCCc1cc(-c2n[nH]c(C)c2-c2ccc(C(=O)OCC)o2)c(O)cc1O`?
CHOP inhibitor: 71*; CHOP UPR activ: 1; NOD2 RIPK2 PPI: 8; TLR4-MyD88 BLA: 12; XBP1 UPR activ: -1; TLR9-MyD88 inh: -6

How did CCOc1ccc(C2C=C(c3ccccc3)Nc3nnnn32)cc1 (stereo not given) do in these assays?
CHOP inhibitor: 26; CHOP UPR activ: 3; NOD2 RIPK2 PPI: 1; TLR4-MyD88 BLA: 4; XBP1 UPR activ: 1; TLR9-MyD88 inh: 19

What do the screens show for `O=C(/C=C/c1ccccc1)NC(=S)NNC(=O)c1ccco1`?
CHOP inhibitor: 20; CHOP UPR activ: 1; NOD2 RIPK2 PPI: 1; TLR4-MyD88 BLA: 15; XBP1 UPR activ: 2; TLR9-MyD88 inh: 0

How did Cc1cc(Cl)ccc1OCCCC(=O)N/N=C/c1cccc([N+](=O)[O-])c1 do in these assays?
CHOP inhibitor: 88*; CHOP UPR activ: 1; NOD2 RIPK2 PPI: -1; TLR4-MyD88 BLA: 0; XBP1 UPR activ: -2; TLR9-MyD88 inh: -2

What do the screens show for `Cc1ccc(NC(=S)Nc2ccc3nc(-c4ccccn4)c(-c4ccccn4)nc3c2)cc1C`?
CHOP inhibitor: -4; NOD2 RIPK2 PPI: 32*; TLR4-MyD88 BLA: 1; TLR9-MyD88 inh: 14

How did COc1ccc(C2CC(O)(c3ccccc3)Oc3cc(OC)cc(OC)c32)cc1 (stereo not given) do in these assays?
CHOP inhibitor: 85*; CHOP UPR activ: 0; NOD2 RIPK2 PPI: -2; XBP1 UPR activ: 2; TLR9-MyD88 inh: 3

How did Cc1[nH]c2ccccc2c1NC(=O)CN1CCN(c2cccc(C(F)(F)F)c2)CC1 do in these assays?
CHOP inhibitor: 61; CHOP UPR activ: -2; NOD2 RIPK2 PPI: -3; TLR4-MyD88 BLA: -2; XBP1 UPR activ: 4; TLR9-MyD88 inh: -10

Results for NC(=O)CC(NC(=O)Cc1cccc2ccccc12)c1ccc(N2CCN(c3ccccc3)CC2)c([N+](=O)[O-])c1 (stereo not given) ?
CHOP inhibitor: 87*; CHOP UPR activ: 4; NOD2 RIPK2 PPI: 3; XBP1 UPR activ: -3; TLR9-MyD88 inh: 6

Results for Cc1ccc(C(=O)N2CCN(c3ccc(NC(=O)c4ccc(Br)o4)cc3)CC2)cc1 ?
CHOP inhibitor: 72*; CHOP UPR activ: -1; NOD2 RIPK2 PPI: 2; TLR4-MyD88 BLA: -4; XBP1 UPR activ: 1; TLR9-MyD88 inh: -1

How did Cc1sc2ncn3ncnc3c2c1C do in these assays?
CHOP inhibitor: 90*; CHOP UPR activ: 0; NOD2 RIPK2 PPI: -5; TLR4-MyD88 BLA: -4; XBP1 UPR activ: 3; TLR9-MyD88 inh: 2

Results for CC(C)COc1cccc(C(=O)Nc2ccc(S(=O)(=O)N3CCOCC3)cc2)c1 ?
CHOP inhibitor: 80*; CHOP UPR activ: -1; NOD2 RIPK2 PPI: -1; TLR4-MyD88 BLA: 1; XBP1 UPR activ: 6; TLR9-MyD88 inh: 0

What do the screens show for `O=C(CCN1C(=O)/C(=C\c2cccs2)SC1=S)NC1=NCCS1`?
CHOP inhibitor: 3; CHOP UPR activ: 2; NOD2 RIPK2 PPI: -3; TLR4-MyD88 BLA: 1; XBP1 UPR activ: -3; TLR9-MyD88 inh: 3

What do the screens show for `O=C(Nc1ccc2nc(C(F)(F)F)[nH]c2c1)[C@@H]1O[C@H](CO)[C@@H](O)[C@H]1O`?
NOD2 RIPK2 PPI: -6

What do the screens show for `CCc1ccc(C(C)NC(=O)/C(C#N)=C\c2cn[nH]c2-c2ccccc2)cc1` (stereo not given)?
CHOP inhibitor: 78*; CHOP UPR activ: -1; NOD2 RIPK2 PPI: 10; TLR4-MyD88 BLA: 3; XBP1 UPR activ: -2; TLR9-MyD88 inh: -8

What do the screens show for `CCCC(=O)CN1C(=O)C2(OCCO2)c2ccccc21`?
CHOP inhibitor: 30; CHOP UPR activ: 1; NOD2 RIPK2 PPI: -2; TLR4-MyD88 BLA: 9; XBP1 UPR activ: -2; TLR9-MyD88 inh: 11

Results for CCOc1cc(/C=C2\SC(=O)N(CC(=O)Nc3ccccc3F)C2=O)cc([N+](=O)[O-])c1O ?
CHOP inhibitor: 93*; CHOP UPR activ: 2; NOD2 RIPK2 PPI: 1; TLR4-MyD88 BLA: -5; XBP1 UPR activ: -2; TLR9-MyD88 inh: -4

Results for Clc1ccc(N=c2ssnc2Cl)nc1 ?
CHOP inhibitor: 103*; CHOP UPR activ: 7; NOD2 RIPK2 PPI: 1; TLR4-MyD88 BLA: 0; XBP1 UPR activ: 13; TLR9-MyD88 inh: 8

How did Cc1ccc(C(C)C)c(OCc2nc(-c3nonc3N)no2)c1 do in these assays?
CHOP inhibitor: 95*; CHOP UPR activ: 4; NOD2 RIPK2 PPI: -3; TLR4-MyD88 BLA: -6; XBP1 UPR activ: 3; TLR9-MyD88 inh: -6

Results for N=C1/C(=C\c2ccc(-c3cc(Cl)cc(Cl)c3)o2)C(=O)N=C2SC=C(c3ccccc3)N12 ?
CHOP inhibitor: 5; CHOP UPR activ: 0; NOD2 RIPK2 PPI: -18; TLR4-MyD88 BLA: -1; XBP1 UPR activ: -2; TLR9-MyD88 inh: -10

What do the screens show for `O=C(N/N=C/c1ccccc1OC(=O)c1ccc2c(c1)OCO2)c1cccc(F)c1`?
CHOP inhibitor: 0; CHOP UPR activ: 0; NOD2 RIPK2 PPI: 4; TLR4-MyD88 BLA: 9; XBP1 UPR activ: -1; TLR9-MyD88 inh: 0

What do the screens show for `O=C(CCC(C(=O)c1ccccc1)c1ccccc1)c1ccccc1` (stereo not given)?
NOD2 RIPK2 PPI: -8; TLR9-MyD88 inh: 5

How did CCOCC(=O)Nc1nc2ccc(C)cc2s1 do in these assays?
CHOP inhibitor: -64; CHOP UPR activ: -1; NOD2 RIPK2 PPI: -1; TLR4-MyD88 BLA: -9; XBP1 UPR activ: -3; TLR9-MyD88 inh: -5

Results for O=C(NC12CC3CC(CC(C3)C1)C2)C1CC(=O)N(c2ccc(Br)cc2)C1 (stereo not given) ?
CHOP inhibitor: 70*; CHOP UPR activ: 1; NOD2 RIPK2 PPI: 0; TLR4-MyD88 BLA: 12; XBP1 UPR activ: -2; TLR9-MyD88 inh: -6

Results for COc1ccc(/C=N/NC(=O)c2cccc(C(=O)N/N=C/c3ccc(OC)c(OC)c3)n2)cc1OC ?
CHOP UPR activ: -1; NOD2 RIPK2 PPI: -13; XBP1 UPR activ: -4; TLR9-MyD88 inh: -26
